The values below come from ChEMBL document CHEMBL2413013, “Triplex-forming ability of oligonucleotides containing 1-aryl-1,2,3-triazole nucleobases linked via a two atom-length spacer” (Bioorg Med Chem, 2013).

Assay [1] is described as follows: Binding affinity to hairpin double stranded DNA AT base pair in sodium cacodylate buffer at pH 6.8 assessed as triplex-forming ability measuring melting temperature after by UV melting experiment. Put shortly: (§1)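 TFO and hairpin dsDNA target, each strand at 1.89 μM final, in 10 mM sodium cacodylate (pH 6.8) with 100 mM KCl and 50 mM MgCl₂. Annealed in boiling water, then cooled slowly to 5 °C. Melting was followed at 260 nm from 5 to 90 °C at 0.5 °C/min. Tm was taken by the two-point average method, mean of three independent runs.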

Assay [2] can be described thus: Binding affinity to hairpin double stranded DNA GC base pair in sodium cacodylate buffer at pH 6.8 assessed as triplex-forming ability measuring melting temperature after by UV melting experiment. An outline of the steps:
as §1

Assay [3] in a line: Binding affinity to hairpin double stranded DNA CG base pair in sodium cacodylate buffer at pH 6.8 assessed as triplex-forming ability measuring melting temperature after by UV melting experiment. An outline of the steps:
as §1

Assay [4] can be described thus: Binding affinity to hairpin double stranded DNA TA base pair in sodium cacodylate buffer at pH 6.8 assessed as triplex-forming ability measuring melting temperature after by UV melting experiment. Put shortly:
as §1

For the compound `Cc1cn([C@H]2C[C@H](O[PH](OCCC#N)(OC[C@H]3O[C@@H](n4cc(C)c(=O)[nH]c4=O)C[C@@H]3O[PH](OCCC#N)(OC[C@H]3O[C@@H](n4cc(C)c(=O)[nH]c4=O)C[C@@H]3O[PH](OCCC#N)(OC[C@H]3O[C@@H](n4cc(C)c(=O)[nH]c4=O)C[C@@H]3O[PH](OCCC#N)(OC[C@H]3O[C@@H](n4cc(C)c(=O)[nH]c4=O)C[C@@H]3O[PH](OCCC#N)(OC(C)[C@H]3O[C@@H](n4ccc(N)nc4=O)C[C@@H]3O[PH](OCCC#N)(OC[C@H]3O[C@@H](n4cc(C)c(=O)[nH]c4=O)C[C@@H]3O[PH](OCCC#N)(OC[C@H]3O[C@@H](CCc4cn(-c5cccc(CO)c5)nn4)C[C@@H]3OP(=O)(O)OC[C@H]3O[C@@H](n4cc(C)c(=O)[nH]c4=O)C[C@@H]3O[PH](OCCC#N)(OC(C)[C@H]3O[C@@H](n4ccc(N)nc4=O)C[C@@H]3O[PH](OCCC#N)(OC[C@H]3O[C@@H](n4cc(C)c(=O)[nH]c4=O)C[C@@H]3O[PH](OCCC#N)(OC(C)[C@H]3O[C@@H](n4ccc(N)nc4=O)C[C@@H]3O[PH](OCCC#N)(OC[C@H]3O[C@@H](n4cc(C)c(=O)[nH]c4=O)C[C@@H]3O[PH](OCCC#N)(OC(C)[C@H]3O[C@@H](n4ccc(N)nc4=O)C[C@@H]3O[PH](OCCC#N)(OC[C@H]3O[C@@H](n4cc(C)c(=O)[nH]c4=O)C[C@@H]3O)N(C(C)C)C(C)C)N(C(C)C)C(C)C)N(C(C)C)C(C)C)N(C(C)C)C(C)C)N(C(C)C)C(C)C)N(C(C)C)C(C)C)N(C(C)C)C(C)C)N(C(C)C)C(C)C)N(C(C)C)C(C)C)N(C(C)C)C(C)C)N(C(C)C)C(C)C)N(C(C)C)C(C)C)N(C(C)C)C(C)C)[C@@H](CO)O2)c(=O)[nH]c1=O` (some centres undefined), the Tm in assay [1] stood at 19 °C; in assay [2], 20 °C; in assay [3], 23 °C; in assay [4], 23 °C.
